Laboratory results: ChEMBL document CHEMBL2146441, “2,6-Disubstituted imidazo[2,1-b][1,3,4]thiadiazoles: search for anticancer agents” (2012)

Key:
Type in all cases: functional
MDA-MB-435 = test: Cytotoxicity against human MDA-MB-435 cells assessed as cell growth at 10^-4 M after 48 hrs by SRB assay; conditions: MDA-MB-435, 48 h, read-out: Activity
OVCAR-4 = test: Growth inhibition of human OVCAR4 cells after 48 hrs by SRB assay; conditions: OVCAR-4, 48 h
Summary of the method: (§1)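 Adherent NCI-60 lines grown in RPMI 1640 with 5% FBS, seeded at 5000–40,000 cells/well, and preincubated 24 h at 37 °C, 5% CO2. Compound, stocked in DMSO, given either once at 10^-5 M or at five 10-fold dilutions for 48 h. Cells fixed with cold TCA (final 10%), stained with 0.4% SRB, and read at 515 nm. GI50 taken as 50% reduction in net protein increase versus time-zero and control plates.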

786-0 = test: Cytotoxicity against human 786-0 cells assessed as cell growth at 10^-4 M after 48 hrs by SRB assay; conditions: 786-0, 48 h, read-out: Activity
Summary of the method: (§2)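 NCI-60 screen: lines kept in RPMI 1640 with 5% FBS, seeded at 5000–40,000 cells/well by doubling time, preincubated 24 h at 37 °C in 5% CO2. Time-zero plates TCA-fixed at drug addition. DMSO stocks diluted in medium, 48 h exposure. Fixation in cold TCA (final 10% adherent, 16% suspension), 0.4% SRB stain, solubilised in 10 mM Tris base, A515. Percent growth computed against control and time-zero.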

CCRF-CEM = test: Growth inhibition of human CCRF-CEM cells after 48 hrs by SRB assay; conditions: for CC50: read-out: LC50 (the source's name)
Summary of the method: (§3)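 Same 48 h NCI-60 five-dose SRB protocol. Adherent lines were fixed with cold TCA at 10% final; suspension lines such as CCRF-CEM were fixed with 16% final TCA. Stain was 0.4% SRB in 1% acetic acid for 10 min, solubilized in 10 mM Tris base and read at 515 nm. GI50 came from log concentration–growth curves, solving [(Ti−Tz)/(C−Tz)]×100 = 50.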

HOP-62 = test: Cytotoxicity against human HOP62 cells assessed as cell growth at 10^-7 M after 48 hrs by SRB assay; conditions: HOP-62, 48 h, read-out: Activity
Summary of the method: (§4)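 NCI-60 five-dose screen. Cells were grown in RPMI 1640 with 5% FBS and seeded at 5000–40,000 cells/well according to doubling time. They were pre-incubated 24 h at 37 °C in 5% CO₂, and time-zero (Tz) plates were TCA-fixed at drug addition. Five 10-fold dilutions of DMSO stock were applied for 48 h. Read-out was SRB staining, 515 nm absorbance, with percent growth calculated versus Tz and untreated control.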

T47D = test: Cytotoxicity against human T47D cells assessed as cell growth at 10^-6 M after 48 hrs by SRB assay; conditions: read-out: Activity
HCT-15 = test: Cytotoxicity against human HCT15 cells assessed as cell growth at 10^-6 M after 48 hrs by SRB assay; conditions: HCT-15, 48 h, read-out: Activity; summary of the method: as §4
MOLT-4 [1] = test: Cytotoxicity against human MOLT4 cells assessed as cell growth at 10^-5 M after 48 hrs by SRB assay; conditions: MOLT-4, 48 h, read-out: Activity
BT-549 = test: Cytotoxicity against human BT549 cells assessed as cell growth at 10^-8 M after 48 hrs by SRB assay; conditions: BT-549, 48 h, read-out: Activity; summary of the method: as §2
NCI-H460 = test: Cytotoxicity against human NCI-H460 cells assessed as cell growth at 10^-5 M after 48 hrs by SRB assay; conditions: NCI-H460, 48 h, read-out: Activity
RXF 393 [2] = test: Cytotoxicity against human RXF393 cells assessed as cell growth at 10^-7 M after 48 hrs by SRB assay; conditions: RXF 393, 48 h, read-out: Activity
MOLT-4 [3] = test: Cytotoxicity against human MOLT4 cells assessed as cell growth at 10^-6 M after 48 hrs by SRB assay; conditions: MOLT-4, 48 h, read-out: Activity
SK-MEL-28 = test: Cytotoxicity against human SK-MEL-28 cells assessed as cell growth at 10^-5 M after 48 hrs by SRB assay; conditions: SK-MEL-28, 48 h, read-out: Activity
M14 = test: Cytotoxicity against human M14 cells assessed as cell growth at 10^-6 M after 48 hrs by SRB assay; conditions: M14, 48 h, read-out: Activity
NCI-H322M = test: Growth inhibition of human NCI-H322M cells after 48 hrs by SRB assay; conditions: for CC50: read-out: LC50 (the source's name); summary of the method: as §1
UO-31 = test: Cytotoxicity against human UO31 cells assessed as cell growth at 10^-7 M after 48 hrs by SRB assay; conditions: UO-31, 48 h, read-out: Activity
COLO = test: Growth inhibition of human COLO […] cells after 48 hrs by SRB assay; summary of the method: as §3
A549 = test: Cytotoxicity against human A549 cells assessed as cell growth at 10^-5 M after 48 hrs by SRB assay; conditions: A549, 48 h, read-out: Activity; summary of the method: as §2
HCC 2998 [4] = test: Cytotoxicity against human HCC2998 cells assessed as cell growth at 10^-8 M after 48 hrs by SRB assay; conditions: HCC 2998, 48 h, read-out: Activity; summary of the method: as §4
HCC 2998 [5] = test: Cytotoxicity against human HCC2998 cells assessed as cell growth at 10^-4 M after 48 hrs by SRB assay; conditions: HCC 2998, 48 h, read-out: Activity; summary of the method: as §2
A498 = test: Cytotoxicity against human A498 cells assessed as cell growth at 10^-7 M after 48 hrs by SRB assay; conditions: A498, 48 h, read-out: Activity; summary of the method: as §2
SF-268 = test: Growth inhibition of human SF268 cells after 48 hrs by SRB assay; conditions: SF-268, 48 h; summary of the method: as §1
[6] = Cytotoxicity against human Hs 578T cells assessed as cell growth at 10^-7 M after 48 hrs by SRB assay; conditions: read-out: Activity; summary of the method: as §4
MOLT-4 [7] = test: Growth inhibition of human MOLT4 cells after 48 hrs by SRB assay; conditions: MOLT-4, 48 h
Summary of the method: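 Leukemia suspension lines grown in RPMI 1640 with 5% FBS, seeded at 5000–40,000 cells/well, and preincubated 24 h at 37 °C, 5% CO2. Compound, stocked in DMSO, given either once at 10^-5 M or at five 10-fold dilutions for 48 h. Settled cells fixed with 80% TCA (final 16%), stained with SRB, and read at 515 nm. GI50 calculated against time-zero and control growth.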

RXF 393 [8] = test: Cytotoxicity against human RXF393 cells assessed as cell growth at 10^-6 M after 48 hrs by SRB assay; conditions: RXF 393, 48 h, read-out: Activity
ACHN = test: Growth inhibition of human ACHN cells after 48 hrs by SRB assay; conditions: for CC50: read-out: LC50 (the source's name); summary of the method: as §3

Structure (SMILES) | growth at 100 µM (MDA-MB-435) [%] | GI50 (OVCAR-4) [µM] | TGI (OVCAR-4) [µM] | growth at 100 µM (786-0) [%] | GI50 (CCRF-CEM) [µM] | TGI (CCRF-CEM) [µM] | CC50 (CCRF-CEM) [µM] | growth at 0.1 µM (HOP-62) [%] | growth at 1 µM (T47D) [%] | growth at 1 µM (HCT-15) [%] | growth at 10 µM (MOLT-4 [1]) [%] | growth at 0.01 µM (BT-549) [%] | growth at 10 µM (NCI-H460) [%] | growth at 0.1 µM (RXF 393 [2]) [%] | growth at 1 µM (MOLT-4 [3]) [%] | growth at 10 µM (SK-MEL-28) [%] | growth at 1 µM (M14) [%] | GI50 (NCI-H322M) [µM] | TGI (NCI-H322M) [µM] | CC50 (NCI-H322M) [µM] | also measured
COc1ccc(-c2nn3cc(-c4cccc(N)c4)nc3s2)cc1 | -53 | 1.54 | 15.1 | -93 | 1.77 | > 100 | > 100 | 98 | 57 | 86 | 21 | 102 | 26 | 85 | 76 | 28 | 94 | 7.15 | 87.2 | > 100 | CC50 (OVCAR-4; read-out: LC50 (the source's name)): > 100 µM; growth at 0.1 µM (UO-31): 81%; GI50 (COLO): 7.08 µM; LC50 (COLO): 86 µM; TGI (COLO): 26.7 µM; growth at 10 µM (A549): 36%; growth at 0.01 µM (HCC 2998 [4]): 98%; growth at 100 µM (HCC 2998 [5]): 6%; growth at 0.1 µM (A498): 79%; GI50 (SF-268): 4.13 µM; LC50 (SF-268): > 100 µM; TGI (SF-268): 27.2 µM; growth at 0.1 µM [6]: 84%; GI50 (MOLT-4 [7]): 3 µM; LC50 (MOLT-4 [7]): > 100 µM; TGI (MOLT-4 [7]): > 100 µM; growth at 1 µM (RXF 393 [8]): 63%; GI50 (ACHN): 4.5 µM; TGI (ACHN): 21.8 µM; CC50 (ACHN): 91.3 µM
COc1ccc(-c2nn3cc(-c4ccc(O)cc4O)nc3s2)cc1 | -38 | 1.38 | 3.39 | -33 | 5.08 | > 100 | > 100 | 91 | 71 | 93 | 20 | 94 | -6 | 104 | 78 | 3 | 81 | 3.23 | > 100 | > 100 | growth at 0.1 µM (UO-31): 83%; GI50 (COLO): 5.82 µM; LC50 (COLO): > 100 µM; TGI (COLO): 36.8 µM; growth at 10 µM (A549): 2%; growth at 0.01 µM (HCC 2998 [4]): 98%; growth at 100 µM (HCC 2998 [5]): -3%; growth at 0.1 µM (A498): 70%; GI50 (SF-268): 2.42 µM; LC50 (SF-268): > 100 µM; TGI (SF-268): 41.1 µM; growth at 0.1 µM [6]: 93%; GI50 (MOLT-4 [7]): 3.04 µM; LC50 (MOLT-4 [7]): > 100 µM; TGI (MOLT-4 [7]): 29.8 µM; growth at 1 µM (RXF 393 [8]): 55%; GI50 (ACHN): 3.52 µM; TGI (ACHN): > 100 µM; CC50 (ACHN): > 100 µM
